Reference: ChEMBL document CHEMBL4715793 (J Med Chem, 2016)
The source made the active and inactive calls. No cut-off for these calls is given here.

What was measured:
Hepatitis C virus [1] = assay: Antiviral activity against wild-type HCV J6/JFH/JC1 infected in human Huh7.5 cells assessed as inhibition of viral replication measured after 72 hrs by qRT-PCR analysis; type: functional, organism-based, Hepacivirus hominis; details: J6/JFH/JC1, Huh7.5, 72 h
In short: (§1)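 Huh7.5 cells seeded at 3 × 10^4/cm2 and incubated 24 h. Infected with wild-type HCVcc stock (45 IU/cell) with compound or solvent control added at the same time. After 72 h, intracellular RNA measured by one-step qRT-PCR and core protein by Western blot. EC50 by Reed & Muench method, mean ± SD from three independent experiments.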

Hepacivirus hominis = assay: Inhibition of HCV NS5B polymerase
[2] = Antiviral activity against HCV subtype 2a J6/JFH/JC1 infected in human Huh7.5 cells assessed as reduction in viral RNA levels measured after 72 hrs by qRT-PCR analysis; details: Hepatitis C virus, J6/JFH/JC1, Huh7.5, 72 h
Hepatitis C virus [3] = assay: Antiviral activity against HCV J6/JFH/JC1 harboring D168V mutant infected in human Huh7.5 cells assessed as inhibition of viral replication measured after 72 hrs by qRT-PCR analysis; type: functional, organism-based, Hepacivirus hominis; details: J6/JFH/JC1, Huh7.5, 72 h
Hepatitis C virus [4] = assay: Synergistic antiviral activity against HCV J6/JFH/JC1 infected in human HuH7.5 cells assessed as inhibition of viral protein levels at 6.25 uM in presence of simeprevir measured after 72 hrs by western blot analysis; type: functional, organism-based; details: Hepacivirus hominis
In short: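 Huh7.5 cells infected with HCV (45 IU/cell) and simultaneously treated with compound (6.25 μM) alone, DAA alone, or both. […] Intracellular protein analysed by Western blot at 72 h. At least triplicate, mean ± SD, Student's t test.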

[5] = biological target: T1, Chondroitin sulfate N-acetylgalactosaminyltransferase 1 (Homo sapiens) (UniProt Q8TDX6); assay: Destabilization of CSGalNacT-1 in human Huh7.5 cells assessed as reduction in CSGalNacT-1 mRNA levels at 6.25 to 100 uM measured after 72 hrs by qRT-PCR analysis; type: cell-based; details: dose 6.25-100 µM
T1 sequence (whole entry): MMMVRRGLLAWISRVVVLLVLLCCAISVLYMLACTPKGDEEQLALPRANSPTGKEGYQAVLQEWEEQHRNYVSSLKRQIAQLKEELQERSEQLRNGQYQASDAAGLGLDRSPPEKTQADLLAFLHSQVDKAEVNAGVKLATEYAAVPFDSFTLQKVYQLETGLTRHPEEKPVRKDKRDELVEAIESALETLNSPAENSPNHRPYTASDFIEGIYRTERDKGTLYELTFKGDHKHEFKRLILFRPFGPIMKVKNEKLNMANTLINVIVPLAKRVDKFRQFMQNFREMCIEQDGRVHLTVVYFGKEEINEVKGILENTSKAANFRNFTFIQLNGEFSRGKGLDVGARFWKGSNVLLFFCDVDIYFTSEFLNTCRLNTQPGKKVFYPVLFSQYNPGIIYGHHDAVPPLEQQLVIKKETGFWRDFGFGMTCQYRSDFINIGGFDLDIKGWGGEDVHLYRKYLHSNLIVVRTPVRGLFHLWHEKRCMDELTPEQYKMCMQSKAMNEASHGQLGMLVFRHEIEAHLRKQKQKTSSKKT

Hepatitis C virus [6] = assay: Antiviral activity against wild-type HCV infected in human HuH7.5 cells assessed as reduction in viral protein levels at 6.25 to 100 uM measured after 72 hrs by Western blot assay; type: functional, organism-based; details: Hepacivirus hominis, dose 6.25-100 µM; in short: as §1
[7] = Selectivity index, ratio of CC50 for cytotoxicity against human Huh7.5 cells assessed as reduction in cell viability incubated for 72 hrs by MTT assay to EC50 for antiviral activity against HCV genotype 2a J6/JFH/JC1 infected in human Huh7.5 cells assessed as reduction in viral RNA levels measured after 72 hrs by qRT-PCR analysis; type: toxicity, cell-based; details: read-out: Ratio CC50/EC50
Hepatitis C virus [8] = assay: Synergistic antiviral activity against HCV J6/JFH/JC1 infected in human HuH7.5 cells assessed as combination index measured after 72 hrs in presence of sofosbuvir by Chou-Talalay method; type: functional, Hepacivirus hominis
Huh7.5 [9] = assay: Effect on CD36 expression level in human Huh7.5 cells at 6.25 to 25 uM by Western blot analysis; type: functional, cell-based; details: dose 6.25-25 µM
[10] = Resistance ratio of EC50 for antiviral activity against HCV J6/JFH/JC1 harboring S282T mutant infected in human Huh7.5 cells to EC50 for antiviral activity against wild-type HCV J6/JFH/JC1 infected in human Huh7.5 cells; type: functional
Hepatitis C virus [11] = assay: Synergistic antiviral activity against HCV J6/JFH/JC1 infected in human HuH7.5 cells assessed as combination index measured after 72 hrs in presence of daclatasvir by Chou-Talalay method; type: functional, Hepacivirus hominis
Huh7.5 [12] = assay: Effect on Hsc70 expression level in human Huh7.5 cells at 6.25 to 25 uM by Western blot analysis; type: functional, cell-based; details: dose 6.25-25 µM
[13] = biological target: T1, Chondroitin sulfate N-acetylgalactosaminyltransferase 1 (Homo sapiens); assay: Destabilization of CSGalNacT-1 in human Huh7.5 cells assessed as reduction in CSGalNacT-1 expression measured after 72 hrs by Western blot analysis; type: cell-based; details: dose 6.25-100 µM
[14] = biological target: T1, Chondroitin sulfate N-acetylgalactosaminyltransferase 1 (Homo sapiens); assay: Destabilization of CSGalNacT-1 in HCV infected human HuH7.5 cells assessed as reduction in CSGalNacT-1 mRNA levels at 6.25 to 100 uM measured after 72 hrs by qRT-PCR analysis; details: dose 6.25-100 µM
In short: (§2)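 Huh7.5 cells infected with HCV (45 IU/cell) and exposed to compound for 72 h. CSGalNAcT-1 protein measured by Western blot and mRNA by qRT-PCR. Error bars are SD of three independent experiments.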

[15] = biological target: T1, Chondroitin sulfate N-acetylgalactosaminyltransferase 1 (Homo sapiens); assay: Destabilization of CSGalNacT-1 in human Huh7.5 cells assessed as reduction in CSGalNacT-1 mRNA levels by gene chip assay; type: cell-based
Hepatitis C virus [16] = assay: Antiviral activity against HCV infected in human HuH7.5 cells assessed as inhibition of viral protein level during early stage at 6.25 to 25 uM incubated for 2 hrs prior to compound washout followed by supplementation of fresh culture medium and measured after 72 hrs by Western blot analysis; type: functional, organism-based; details: Hepacivirus hominis; Huh-7; dose 6.25-25 µM
In short: (§3)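 Huh7.5 cells seeded 24 h earlier, infected with HCV (150 IU/cell) with simultaneous compound or solvent control for 2 h. Cells washed with PBS and given fresh medium. Intracellular RNA (qRT-PCR) and protein (Western blot) extracted at 72 h.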

[17] = biological target: T1, Chondroitin sulfate N-acetylgalactosaminyltransferase 1 (Homo sapiens); assay: Destabilization of CSGalNacT-1 in human Huh7.5 cells assessed as down regulation of CSGalNacT-1 protein levels at 25 uM measured after 24 hrs in presence of protease inhibitor MG132 by Western blot analysis; type: cell-based
In short: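 Huh7.5 cells cotreated with compound (25 μM) and proteasome inhibitor MG132 (1 μM). Cells given compound alone or MG132 alone served as controls. After 24 h, total intracellular protein extracted and CSGalNAcT-1 detected by Western blot.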

Hepatitis C virus [18] = assay: Antiviral activity against HCV infected in human HuH7.5 cells assessed as inhibition of viral RNA levels during early stage at 6.25 to 25 uM incubated for 2 hrs prior to compound washout followed by supplementation of fresh culture medium and measured after 72 hrs by qRT-PCR analysis; type: functional, organism-based; details: Hepacivirus hominis; Huh-7; dose 6.25-25 µM; in short: as §3
[19] = biological target: T1, Chondroitin sulfate N-acetylgalactosaminyltransferase 1 (Homo sapiens); assay: Destabilization of CSGalNacT-1 in HCV infected human HuH7.5 cells assessed as reduction in CSGalNacT-1 protein levels measured after 72 hrs by Western blot analysis; details: dose 6.25-100 µM; in short: as §2

In the case of `COc1cc(/C=C/c2ccccc2)c(C(=O)O)c(O)c1CC=C(C)C`, the EC50 (Hepatitis C virus [1]) is reported as 3.03 µM, the inhibition (Hepacivirus hominis) is reported as “inactive” and the EC50 [2] is reported as 3.17 µM. For the same molecule, the EC50 (Hepatitis C virus [3]) was 3.8 µM, the Activity (Hepatitis C virus [4]) was “Active” and the Activity [5] was “inactive”. The Activity (Hepatitis C virus [6]) was “Active”, the selectivity ratio at 72 h [7] was 40 and the CI (Hepatitis C virus [8]) was 0.693. The Activity (Huh7.5 [9]) was “inactive”, the Ratio EC50 [10] was 2.8 and the CI (Hepatitis C virus [11]) was 0.76. For the same molecule, the Activity (Huh7.5 [12]) was “inactive”, the Activity [13] was “Dose-dependent effect” and the Activity [14] was “inactive”. The Activity [15] was “Active”, the Activity (Hepatitis C virus [16]) was “inactive” and the Activity [17] was “inactive”. The Activity (Hepatitis C virus [18]) was “inactive” and the Activity [19] was “Dose-dependent effect”.
